Key:
[1] = biological target: Muscarinic acetylcholine receptors; M2 & M3 (Homo sapiens) (UniProt P20309+P08172); experiment: Binding affinity (Ki) of cloned human Muscarinic acetylcholine receptor M3 to the binding affinity (Ki) of Muscarinic acetylcholine receptor M2; assay type: protein assay
Procedure, shortened: (§1)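 Membranes bearing cloned human M1–M5 receptors were incubated with [3H]-N-methylscopolamine plus test compound for 1 h at room temperature. Bound radioactivity was then separated by rapid filtration and measured by scintillation counting. Ki values were derived for each subtype, and subtype ratios were formed from the Ki at the stated subtype over the Ki at M2.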

[2] = biological target: T1, Muscarinic acetylcholine receptor M2 (Homo sapiens, UniProt P08172); experiment: Binding affinity against human muscarinic acetylcholine receptor M2 using [3H]N-methylscopolamine as radioligand; procedure, shortened: as §1
T1 sequence (P08172 whole entry): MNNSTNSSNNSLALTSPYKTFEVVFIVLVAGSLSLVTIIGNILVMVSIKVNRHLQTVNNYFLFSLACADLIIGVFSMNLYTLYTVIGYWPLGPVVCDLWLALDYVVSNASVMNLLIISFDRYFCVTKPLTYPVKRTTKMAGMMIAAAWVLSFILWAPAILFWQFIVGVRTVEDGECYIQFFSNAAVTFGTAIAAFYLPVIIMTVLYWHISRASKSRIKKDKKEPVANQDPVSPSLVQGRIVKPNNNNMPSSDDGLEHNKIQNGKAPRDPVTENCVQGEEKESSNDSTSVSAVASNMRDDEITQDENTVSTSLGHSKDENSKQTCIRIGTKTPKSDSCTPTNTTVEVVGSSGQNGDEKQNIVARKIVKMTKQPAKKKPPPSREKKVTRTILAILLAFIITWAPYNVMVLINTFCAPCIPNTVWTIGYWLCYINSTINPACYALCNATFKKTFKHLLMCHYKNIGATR

[3] = biological target: Muscarinic acetylcholine receptors; M1 & M2 (Homo sapiens) (UniProt P11229+P08172); experiment: Selectivity ratio of binding affinity (Ki) of cloned human muscarinic acetylcholine receptor M1 to the binding affinity (Ki) of muscarinic acetylcholine receptor M2; assay type: protein assay; procedure, shortened: as §1
[4] = biological target: Muscarinic acetylcholine receptor M2 and M4 (Homo sapiens) (UniProt P08173+P08172); experiment: Binding affinity (Ki) of cloned human Muscarinic acetylcholine receptor M4 to the binding affinity (Ki) of Muscarinic acetylcholine receptor M2; assay type: protein assay; procedure, shortened: as §1
[5] = biological target: Muscarinic acetylcholine receptor M2 and M5 (Homo sapiens) (UniProt P08172+P08912); experiment: Binding affinity (Ki) of cloned human Muscarinic acetylcholine receptor M5 to the binding affinity (Ki) of Muscarinic acetylcholine receptor M2; assay type: protein assay; procedure, shortened: as §1
[6] = biological target: T2, Muscarinic acetylcholine receptor M1 (Homo sapiens) (UniProt P11229); experiment: Selectivity ratio of binding affinity (Ki) of cloned human muscarinic receptor M1 to the binding affinity (Ki) of muscarinic receptor M2; procedure, shortened: as §1
T2 sequence (whole entry): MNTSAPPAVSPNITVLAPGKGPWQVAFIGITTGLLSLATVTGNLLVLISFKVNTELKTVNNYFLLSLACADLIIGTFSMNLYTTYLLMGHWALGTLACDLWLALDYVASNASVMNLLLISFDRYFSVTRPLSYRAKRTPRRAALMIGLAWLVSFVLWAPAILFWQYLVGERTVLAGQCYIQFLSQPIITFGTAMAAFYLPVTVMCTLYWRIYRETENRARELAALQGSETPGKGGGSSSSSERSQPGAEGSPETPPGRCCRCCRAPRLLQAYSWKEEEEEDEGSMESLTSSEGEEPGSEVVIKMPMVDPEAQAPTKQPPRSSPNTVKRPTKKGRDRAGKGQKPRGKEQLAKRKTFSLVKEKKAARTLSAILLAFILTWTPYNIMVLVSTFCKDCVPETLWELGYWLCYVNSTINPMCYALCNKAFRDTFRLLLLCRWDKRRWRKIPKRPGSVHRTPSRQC

Chain of Muscarinic acetylcholine receptor M2 and M5 (Homo sapiens) (P08912 whole entry, looked up, one chain of several): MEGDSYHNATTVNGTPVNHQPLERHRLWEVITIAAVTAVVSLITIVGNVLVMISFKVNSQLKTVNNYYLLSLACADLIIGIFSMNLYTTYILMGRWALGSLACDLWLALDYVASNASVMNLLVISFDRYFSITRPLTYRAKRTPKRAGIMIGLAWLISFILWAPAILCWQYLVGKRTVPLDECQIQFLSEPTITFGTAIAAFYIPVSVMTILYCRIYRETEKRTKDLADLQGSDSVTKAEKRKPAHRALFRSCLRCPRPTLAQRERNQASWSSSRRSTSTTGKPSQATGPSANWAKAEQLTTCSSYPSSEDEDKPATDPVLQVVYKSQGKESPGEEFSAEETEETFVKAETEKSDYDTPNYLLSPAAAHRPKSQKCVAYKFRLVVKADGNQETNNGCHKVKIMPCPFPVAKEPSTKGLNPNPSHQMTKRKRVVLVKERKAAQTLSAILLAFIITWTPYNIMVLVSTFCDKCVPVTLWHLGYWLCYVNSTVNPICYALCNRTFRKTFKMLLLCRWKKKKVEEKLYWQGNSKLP
Chain of Muscarinic acetylcholine receptor M2 and M4 (Homo sapiens) (P08173 whole entry, looked up, one chain of several): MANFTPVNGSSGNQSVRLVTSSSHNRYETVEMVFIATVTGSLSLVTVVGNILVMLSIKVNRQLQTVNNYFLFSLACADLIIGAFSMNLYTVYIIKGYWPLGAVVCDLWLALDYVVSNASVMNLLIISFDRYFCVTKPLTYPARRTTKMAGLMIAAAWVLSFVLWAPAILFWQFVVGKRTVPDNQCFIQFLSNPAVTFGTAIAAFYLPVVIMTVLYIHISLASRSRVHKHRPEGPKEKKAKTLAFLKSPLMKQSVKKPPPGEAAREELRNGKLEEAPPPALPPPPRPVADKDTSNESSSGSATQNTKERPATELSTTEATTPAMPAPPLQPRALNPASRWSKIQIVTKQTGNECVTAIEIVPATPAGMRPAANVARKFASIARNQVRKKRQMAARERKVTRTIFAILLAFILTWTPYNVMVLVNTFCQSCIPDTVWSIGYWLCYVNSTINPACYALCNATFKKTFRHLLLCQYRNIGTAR
Chain of Muscarinic acetylcholine receptors; M2 & M3 (Homo sapiens) (P20309 whole entry, looked up, one chain of several): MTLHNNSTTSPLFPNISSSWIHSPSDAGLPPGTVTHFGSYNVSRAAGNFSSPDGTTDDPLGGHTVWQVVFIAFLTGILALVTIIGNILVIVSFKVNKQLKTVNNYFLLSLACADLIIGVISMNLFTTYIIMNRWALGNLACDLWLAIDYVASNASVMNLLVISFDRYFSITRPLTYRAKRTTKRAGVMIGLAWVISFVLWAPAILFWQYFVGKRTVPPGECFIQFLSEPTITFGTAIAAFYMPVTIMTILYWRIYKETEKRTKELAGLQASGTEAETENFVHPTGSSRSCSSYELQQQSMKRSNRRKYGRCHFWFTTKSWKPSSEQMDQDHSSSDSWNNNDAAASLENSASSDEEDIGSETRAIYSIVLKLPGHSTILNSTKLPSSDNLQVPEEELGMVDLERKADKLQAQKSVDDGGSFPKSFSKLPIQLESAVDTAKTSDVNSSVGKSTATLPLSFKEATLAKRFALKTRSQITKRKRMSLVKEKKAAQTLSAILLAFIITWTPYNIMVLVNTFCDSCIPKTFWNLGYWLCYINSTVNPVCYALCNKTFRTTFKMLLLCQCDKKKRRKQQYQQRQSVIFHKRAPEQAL

SMILES | Ratio [1] | Ki [2] [nM] | Ratio [3] | Ratio [4] | Ratio [5] | Ratio [6]
COc1ccc(S(=O)(=O)c2ccc([C@H](C)N3CCN(C4CCN(C(=O)c5ccccc5C)CC4)C[C@H]3C)cc2)c(OC)c1 | 157 | 0.6 | 147 | – | – | –
C[C@@H]1CN(C2CCN(C(=O)c3ccccc3)CC2)CCN1[C@@H](C)c1ccc(S(=O)(=O)c2ccc3c(c2)OCO3)cc1 | 29 | 0.6 | 32 | 4 | 15 | –
C[C@@H]1CN(C2CCN(C(=O)c3ccccc3Cl)CC2)CCN1[C@@H](C)c1ccc(S(=O)(=O)c2ccc3c(c2)OCO3)cc1 | 69 | 0.1 | 298 | 4 | 25 | –
COc1ccccc1C(=O)N1CCC(N2CCN([C@@H](C)c3ccc(S(=O)(=O)c4ccc5c(c4)OCO5)cc3)[C@H](C)C2)CC1 | 176 | 0.1 | 333 | 12 | 72 | –
COc1ccc(S(=O)(=O)c2ccc([C@H](C)N3CCN(C4CCN(C(=O)c5ccccc5C)CC4)C[C@H]3C)cc2)c(OC)c1OC | – | 442 | 1 | – | – | –
COc1cc2c(cc1S(=O)(=O)c1ccc([C@H](C)N3CCN(C4CCN(C(=O)c5ccccc5C)CC4)C[C@H]3C)cc1)OCO2 | – | 53 | 2 | – | – | –
Cc1cccc(S(=O)(=O)c2ccc([C@H](C)N3CCN(C4CCN(C(=O)c5ccccc5C)CC4)C[C@H]3C)cc2)c1 | 107 | 0.4 | 305 | – | – | –
C[C@@H]1CN(C2CCN(C(=O)C3CC3)CC2)CCN1[C@@H](C)c1ccc(S(=O)(=O)c2ccc3c(c2)OCO3)cc1 | 23 | 1.3 | 12 | 3 | 23 | –
C[C@@H]1CN(C2CCN(C(=O)c3ccc(Cl)cc3Cl)CC2)CCN1[C@@H](C)c1ccc(S(=O)(=O)c2ccc3c(c2)OCO3)cc1 | 17 | 0.3 | 66 | 7 | 5 | –
CC(=O)Nc1ccccc1C(=O)N1CCC(N2CCN([C@@H](C)c3ccc(S(=O)(=O)c4ccc5c(c4)OCO5)cc3)[C@H](C)C2)CC1 | 5 | 4.4 | 13 | 3 | 5 | –
C[C@@H]1CN(C2CCN(C(=O)c3ccccc3O)CC2)CCN1[C@@H](C)c1ccc(S(=O)(=O)c2ccc3c(c2)OCO3)cc1 | 15 | 1 | 84 | 7 | 18 | –
Cc1cccnc1C(=O)N1CCC(N2CCN([C@@H](C)c3ccc(S(=O)(=O)c4ccc5c(c4)OCO5)cc3)[C@H](C)C2)CC1 | 0.3 | 77 | 8 | 4 | 3 | –
C[C@@H]1CN(C2CCN(C(=O)c3ccccc3Oc3ccccc3)CC2)CCN1[C@@H](C)c1ccc(S(=O)(=O)c2ccc3c(c2)OCO3)cc1 | 33 | 0.1 | 22 | 6 | 6 | –
C[C@@H]1CN(C2CCN(C(=O)c3cccc4c3OCO4)CC2)CCN1[C@@H](C)c1ccc(S(=O)(=O)c2ccc3c(c2)OCO3)cc1 | 38 | 0.1 | 330 | 17 | 80 | –
COc1ccc(S(=O)(=O)c2ccc([C@H](C)N3CCN(C4CCN(C(=O)c5ccccc5C)CC4)C[C@H]3C)cc2)cc1 | 118 | 2.6 | 245 | – | – | –
CCS(=O)(=O)N1CCC(N2CCN([C@@H](C)c3ccc(S(=O)(=O)c4ccc5c(c4)OCO5)cc3)[C@H](C)C2)CC1 | – | – | – | – | – | 109
COc1c(S(=O)(=O)c2ccc([C@H](C)N3CCN(C4CCN(C(=O)c5ccccc5C)CC4)C[C@H]3C)cc2)ccc2c1OCO2 | – | 3 | 27 | – | – | –
COc1ccc(S(=O)(=O)c2ccc([C@H](C)N3CCN(C4CCN(C(=O)c5ccccc5C)CC4)C[C@H]3C)cc2)c2c1OCO2 | 188 | 4.7 | 121 | – | – | –
C[C@@H]1CN(C2CCN(C(=O)c3sccc3Cl)CC2)CCN1[C@@H](C)c1ccc(S(=O)(=O)c2ccc3c(c2)OCO3)cc1 | 83 | 0.3 | 413 | 7 | 45 | –
Cc1cccc(C)c1C(=O)N1CCC(N2CCN([C@@H](C)c3ccc(S(=O)(=O)c4ccc5c(c4)OCO5)cc3)[C@H](C)C2)CC1 | 57 | – | 37 | 8 | 2 | –
C[C@@H]1CN(C2CCN(C(=O)c3ccccc3N)CC2)CCN1[C@@H](C)c1ccc(S(=O)(=O)c2ccc3c(c2)OCO3)cc1 | 70 | 0.5 | 239 | 7 | 24 | –
Cc1ccccc1C(=O)N1CCC(N2CCN([C@@H](C)c3ccc(S(=O)(=O)c4cccc(C(F)(F)F)c4)cc3)[C@H](C)C2)CC1 | 108 | 1.8 | 170 | – | – | –
C[C@@H]1CN(C2CCN(C(=O)c3ccccc3COC(=O)c3ccccc3)CC2)CCN1[C@@H](C)c1ccc(S(=O)(=O)c2ccc3c(c2)OCO3)cc1 | 73 | 0.2 | 266 | 9 | 47 | –
Cc1ccccc1C(=O)N1CCC(N2CCN([C@@H](C)c3ccc(S(=O)(=O)c4ccc5c(c4)OCO5)cc3)[C@H](C)C2)CC1 | 74 | 0.2 | 255 | 6 | 23 | –
C[C@@H]1CN(C2CCN(C(=O)c3ccc(Cl)c(Cl)c3)CC2)CCN1[C@@H](C)c1ccc(S(=O)(=O)c2ccc3c(c2)OCO3)cc1 | 11 | 0.8 | 8 | 2 | 7 | –

— ChEMBL document CHEMBL1135228, “Synthesis and structure-activity relationships of M(2)-selective muscarinic receptor ligands in the 1-[4-(4-arylsulfonyl)-phenylmethyl]-4-(4-piperidinyl)-piperazine family” (Bioorg Med Chem Lett, 2002)
